# Results taken from article PMC11377146 (International Journal for Parasitology: Drugs and Drug …, 2024).
# Where “and” joins values, the source holds several entries; their conditions need not be identical. Identical values can stand only once.
# Assays:
# Cytotoxicity = format: cell-based; conditions: human, Caco-2 cells
# Outline: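 Caco-2 cells grown 24 h in EMEM + 10% FBS, 37 °C, 5% CO2. Test compound (10 ng/ml–100 μg/ml, in EMEM with 0.5% DMSO) applied for 24 h. MTT (5 mg/ml stock) added for 4 h, formazan dissolved in 4 mM HCl/0.1% Nonidet P-40 in isopropanol. A590 read, 620 nm reference. Viability relative to untreated wells; CC50 from curve fit.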
# [1] = system: G. duodenalis trophozoite stage; assay: In vitro antigiardial assay; format: cell-based; conditions: Giardia duodenalis, 48 h, G. duodenalis trophozoites
# Outline: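 Log-phase trophozoites grown in modified TYI-S-33 at 37 °C, harvested by chilling on ice, counted. DMSO stocks diluted two-fold serially; 2 × 10^5 trophozoites/well; metronidazole positive control. Incubated 48 h at 37 °C, anaerobic. BacTiter-Glo added, 20 min at 37 °C, luminescence read. Survival = medium-blank-corrected signal vs untreated; triplicates. SI = Caco-2 CC50 / IC50.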
# 3D7 parasite line = conditions: ref Whittell et al., 2011; cited from earlier work
IC50 [1],SMILES,CC50 at 24 h (Cytotoxicity),IC50 (3D7 parasite line) [nM]
2.01 µg/mL and 11.7 µM,"Cc1ncc([N+](=O)[O-])n1CCO [Metronidazole, metronidazole]",> 100 µg/mL and > 100 µM,
,"Cn1cc2c3ccccc3nc-2c2ccccc21 [isocryptolepine, Isocryptolepine]",,665
